Experimental data taken from ChEMBL document CHEMBL1152278, “Discovery of ligands for a novel target, the human telomerase RNA, based on flexible-target virtual screening and NMR” (J Med Chem, 2008).

Experiment: Binding affinity to human telomerase P2b RNA by […]
Method in brief: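 hTR-P2b RNA made by in vitro T7 polymerase transcription from a synthetic DNA template. Titration was at 50 μM RNA in 20 mM sodium phosphate pH 6.7, 50 mM NaCl, 90/10% H₂O/D₂O, 15 °C, with ligand added stepwise. Kd was fitted from 800 MHz imino-proton chemical shifts under a fast-exchange model.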

Row | Kd [µM] | Compound
1 | 570 | C[n+]1ccc(Nc2ccc(NC(=O)c3ccc(N)cc3[N+](=O)[O-])cc2)cc1
2 | 1500 | O=C(c1ccc(O)cc1)c1ccc(O)cc1
3 | 1100 | OCCOCCN1CCN(CCCN2c3ccccc3Sc3ccc(C(F)(F)F)cc32)CC1
4 | 1500 | CN1CCN2c3ncccc3Cc3ccccc3C2C1 (stereo not given) [MIRTAZAPINE]
5 | 84 | CCN(CC)Cc1cc(Nc2c3ccccc3nc3c4ccccc4n(C)c23)ccc1O
6 | 1100 | C[n+]1ccc(Nc2ccc(NC(=O)c3ccc(N)cc3)cc2)cc1
7 | 180 | Nc1ccc(NC(=O)c2ccc(N)cc2)cc1
8 | 310 | N#Cc1ccc2c(c1)N(CCCN1CCN(CCO)CC1)c1ccccc1S2
9 | 450 | CN1CCN(CCCN2c3ccccc3Sc3ccc(S(=O)(=O)N(C)C)cc32)CC1 [THIOPROPERAZINE]
10 | 1100 | CN(C)CCCN1c2ccccc2[C@H]2C[C@H]2c2ccccc21
